ChEMBL document CHEMBL5649170, “Sustained microglial depletion with CSF1R inhibitor impairs parenchymal plaque development in an Alzheimer's disease model” (Nat Commun, 2019)
Activity calls are given as the source filed them. No cut-off for these calls is given here.

What was measured:
[1] = biological target: Tyrosine-protein kinase BTK (Homo sapiens, UniProt Q06187); assay: Inhibition of BTK (unknown origin)
[2] = biological target: Casein kinase II subunit alpha' (Homo sapiens, UniProt P19784); assay: Inhibition of CSNK2A2 (unknown origin)
Sequence of Casein kinase II subunit alpha' (P19784 whole entry): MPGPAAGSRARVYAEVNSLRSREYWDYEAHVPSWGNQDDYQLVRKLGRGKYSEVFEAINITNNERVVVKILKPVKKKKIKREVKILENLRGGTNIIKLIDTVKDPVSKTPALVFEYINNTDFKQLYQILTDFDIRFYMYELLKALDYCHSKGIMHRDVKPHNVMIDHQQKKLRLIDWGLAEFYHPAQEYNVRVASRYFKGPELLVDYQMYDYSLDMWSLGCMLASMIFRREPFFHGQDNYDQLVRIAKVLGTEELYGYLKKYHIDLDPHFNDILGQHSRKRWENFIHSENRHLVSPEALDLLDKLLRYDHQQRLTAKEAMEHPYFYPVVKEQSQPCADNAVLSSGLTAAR

[3] = biological target: Ephrin type-A receptor 1 (Homo sapiens, UniProt P21709); assay: Inhibition of EPHA1 (unknown origin)
[4] = biological target: Mitogen-activated protein kinase 1 (Homo sapiens, UniProt P28482); assay: Inhibition of MAPK1 (unknown origin)
Sequence of Mitogen-activated protein kinase 1 (P28482 whole entry): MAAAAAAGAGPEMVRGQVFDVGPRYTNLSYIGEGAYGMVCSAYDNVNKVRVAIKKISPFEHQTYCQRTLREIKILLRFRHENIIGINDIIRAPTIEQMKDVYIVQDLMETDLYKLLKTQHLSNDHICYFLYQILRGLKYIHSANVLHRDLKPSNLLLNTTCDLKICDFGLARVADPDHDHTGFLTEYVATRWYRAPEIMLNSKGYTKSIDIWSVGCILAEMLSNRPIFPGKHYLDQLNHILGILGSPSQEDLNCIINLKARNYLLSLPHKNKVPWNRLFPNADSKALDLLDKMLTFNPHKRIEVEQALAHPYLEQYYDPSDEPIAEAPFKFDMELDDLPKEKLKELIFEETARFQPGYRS

[5] = biological target: Tyrosine-protein kinase Mer (Homo sapiens, UniProt Q12866); assay: Inhibition of MERTK (unknown origin)
Sequence of Tyrosine-protein kinase Mer (Q12866 whole entry): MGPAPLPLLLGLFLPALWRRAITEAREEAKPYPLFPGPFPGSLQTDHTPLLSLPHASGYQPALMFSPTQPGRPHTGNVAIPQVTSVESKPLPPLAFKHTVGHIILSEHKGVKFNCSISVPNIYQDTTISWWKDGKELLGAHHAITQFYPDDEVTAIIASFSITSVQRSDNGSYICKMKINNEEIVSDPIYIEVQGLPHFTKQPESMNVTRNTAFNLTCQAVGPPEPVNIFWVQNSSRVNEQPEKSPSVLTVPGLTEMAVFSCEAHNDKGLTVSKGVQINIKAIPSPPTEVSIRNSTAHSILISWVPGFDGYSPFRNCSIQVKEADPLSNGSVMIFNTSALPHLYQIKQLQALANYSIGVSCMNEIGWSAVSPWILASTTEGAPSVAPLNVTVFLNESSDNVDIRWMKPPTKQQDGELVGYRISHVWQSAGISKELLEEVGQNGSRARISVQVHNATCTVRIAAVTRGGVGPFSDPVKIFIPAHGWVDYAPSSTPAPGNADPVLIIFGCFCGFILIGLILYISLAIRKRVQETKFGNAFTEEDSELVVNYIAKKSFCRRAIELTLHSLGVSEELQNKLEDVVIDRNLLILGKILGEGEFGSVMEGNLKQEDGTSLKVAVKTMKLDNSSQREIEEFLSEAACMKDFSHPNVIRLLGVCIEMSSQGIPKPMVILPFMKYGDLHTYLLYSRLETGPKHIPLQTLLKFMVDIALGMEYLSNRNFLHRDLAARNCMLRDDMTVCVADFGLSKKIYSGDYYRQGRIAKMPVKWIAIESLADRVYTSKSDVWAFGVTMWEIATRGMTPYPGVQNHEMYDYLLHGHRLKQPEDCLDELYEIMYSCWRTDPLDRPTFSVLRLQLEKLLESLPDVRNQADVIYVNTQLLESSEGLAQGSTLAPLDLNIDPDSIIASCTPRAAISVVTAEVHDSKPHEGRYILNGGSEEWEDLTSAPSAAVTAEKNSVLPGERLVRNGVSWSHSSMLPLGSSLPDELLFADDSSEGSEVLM

[6] = biological target: cAMP-dependent protein kinase catalytic subunit alpha (Homo sapiens, UniProt P17612); assay: Inhibition of PRKACA (unknown origin)
[7] = biological target: Protein kinase C epsilon type (Homo sapiens, UniProt Q02156); assay: Inhibition of PRKCE (unknown origin)
[8] = biological target: Proto-oncogene tyrosine-protein kinase receptor Ret (Homo sapiens, UniProt P07949, V804L); assay: Inhibition of RET V804L mutant (unknown origin)
Sequence of Proto-oncogene tyrosine-protein kinase receptor Ret (P07949 29-1114 V804L limits assumed): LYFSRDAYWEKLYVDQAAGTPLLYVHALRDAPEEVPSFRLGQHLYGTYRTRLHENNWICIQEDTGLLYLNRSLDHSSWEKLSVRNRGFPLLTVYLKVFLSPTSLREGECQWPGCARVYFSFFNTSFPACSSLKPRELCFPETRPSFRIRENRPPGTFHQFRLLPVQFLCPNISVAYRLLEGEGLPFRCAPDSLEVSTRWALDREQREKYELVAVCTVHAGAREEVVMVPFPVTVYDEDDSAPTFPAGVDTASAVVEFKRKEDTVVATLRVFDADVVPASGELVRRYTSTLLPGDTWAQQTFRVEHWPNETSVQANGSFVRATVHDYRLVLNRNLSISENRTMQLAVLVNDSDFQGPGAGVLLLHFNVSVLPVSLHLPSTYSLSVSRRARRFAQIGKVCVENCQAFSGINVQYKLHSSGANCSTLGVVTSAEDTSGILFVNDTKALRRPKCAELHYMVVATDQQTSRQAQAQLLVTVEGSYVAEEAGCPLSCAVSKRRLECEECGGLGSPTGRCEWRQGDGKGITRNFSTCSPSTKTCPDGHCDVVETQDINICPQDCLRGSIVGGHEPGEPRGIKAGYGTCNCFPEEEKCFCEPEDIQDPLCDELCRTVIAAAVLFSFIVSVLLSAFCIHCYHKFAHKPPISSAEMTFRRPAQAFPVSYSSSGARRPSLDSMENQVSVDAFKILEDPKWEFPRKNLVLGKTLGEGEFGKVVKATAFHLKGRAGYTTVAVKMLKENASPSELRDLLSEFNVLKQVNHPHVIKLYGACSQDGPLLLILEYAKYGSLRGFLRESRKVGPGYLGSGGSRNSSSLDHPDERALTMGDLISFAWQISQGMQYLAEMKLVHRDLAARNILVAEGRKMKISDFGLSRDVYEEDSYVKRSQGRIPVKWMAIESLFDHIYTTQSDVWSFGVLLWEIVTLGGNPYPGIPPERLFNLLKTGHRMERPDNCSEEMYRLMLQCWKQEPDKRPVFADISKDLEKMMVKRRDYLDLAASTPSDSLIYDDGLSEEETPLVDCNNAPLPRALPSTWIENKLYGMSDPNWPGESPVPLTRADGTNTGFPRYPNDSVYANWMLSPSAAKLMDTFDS

[9] = biological target: Rho-associated protein kinase 1 (Homo sapiens, UniProt Q13464); assay: Inhibition of ROCK1 (unknown origin)
Sequence of Rho-associated protein kinase 1 (Q13464 whole entry): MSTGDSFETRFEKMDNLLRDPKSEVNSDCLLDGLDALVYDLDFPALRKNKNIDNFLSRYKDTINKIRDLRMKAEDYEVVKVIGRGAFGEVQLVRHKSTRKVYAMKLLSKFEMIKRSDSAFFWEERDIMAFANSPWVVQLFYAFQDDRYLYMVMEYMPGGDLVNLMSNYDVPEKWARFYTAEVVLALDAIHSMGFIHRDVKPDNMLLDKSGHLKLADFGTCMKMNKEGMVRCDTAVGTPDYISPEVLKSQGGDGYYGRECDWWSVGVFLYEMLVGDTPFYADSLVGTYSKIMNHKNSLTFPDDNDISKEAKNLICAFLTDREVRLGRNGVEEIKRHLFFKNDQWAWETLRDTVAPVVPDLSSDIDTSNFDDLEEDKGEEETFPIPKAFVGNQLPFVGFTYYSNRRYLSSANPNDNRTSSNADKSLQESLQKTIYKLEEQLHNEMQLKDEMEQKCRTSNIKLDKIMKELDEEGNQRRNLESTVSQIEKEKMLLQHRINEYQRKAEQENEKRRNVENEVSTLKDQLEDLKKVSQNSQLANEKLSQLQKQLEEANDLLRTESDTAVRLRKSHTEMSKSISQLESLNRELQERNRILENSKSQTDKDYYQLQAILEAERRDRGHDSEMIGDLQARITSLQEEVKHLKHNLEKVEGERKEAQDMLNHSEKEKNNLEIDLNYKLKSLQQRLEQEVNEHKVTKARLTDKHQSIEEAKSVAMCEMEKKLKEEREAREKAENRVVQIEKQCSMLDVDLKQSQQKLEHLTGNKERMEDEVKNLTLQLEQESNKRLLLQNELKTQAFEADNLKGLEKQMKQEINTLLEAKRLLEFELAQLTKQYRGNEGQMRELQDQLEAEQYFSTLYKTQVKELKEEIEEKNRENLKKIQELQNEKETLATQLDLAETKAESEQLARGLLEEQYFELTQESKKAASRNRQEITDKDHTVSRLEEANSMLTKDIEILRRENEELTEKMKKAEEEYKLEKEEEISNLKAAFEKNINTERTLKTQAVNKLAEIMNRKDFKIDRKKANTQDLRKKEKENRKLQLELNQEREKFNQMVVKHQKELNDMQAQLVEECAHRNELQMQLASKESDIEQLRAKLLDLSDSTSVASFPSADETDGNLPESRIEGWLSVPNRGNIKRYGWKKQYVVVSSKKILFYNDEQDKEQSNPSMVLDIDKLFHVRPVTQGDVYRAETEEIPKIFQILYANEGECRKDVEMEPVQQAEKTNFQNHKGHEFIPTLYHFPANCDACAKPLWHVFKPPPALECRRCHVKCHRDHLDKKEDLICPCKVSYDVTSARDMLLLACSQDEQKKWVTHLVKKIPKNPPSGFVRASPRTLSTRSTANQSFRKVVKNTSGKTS

[10] = biological target: Ribosomal protein S6 kinase beta-1 (Homo sapiens, UniProt P23443); assay: Inhibition of RPS6KB1 (unknown origin)
Sequence of Ribosomal protein S6 kinase beta-1 (P23443 whole entry): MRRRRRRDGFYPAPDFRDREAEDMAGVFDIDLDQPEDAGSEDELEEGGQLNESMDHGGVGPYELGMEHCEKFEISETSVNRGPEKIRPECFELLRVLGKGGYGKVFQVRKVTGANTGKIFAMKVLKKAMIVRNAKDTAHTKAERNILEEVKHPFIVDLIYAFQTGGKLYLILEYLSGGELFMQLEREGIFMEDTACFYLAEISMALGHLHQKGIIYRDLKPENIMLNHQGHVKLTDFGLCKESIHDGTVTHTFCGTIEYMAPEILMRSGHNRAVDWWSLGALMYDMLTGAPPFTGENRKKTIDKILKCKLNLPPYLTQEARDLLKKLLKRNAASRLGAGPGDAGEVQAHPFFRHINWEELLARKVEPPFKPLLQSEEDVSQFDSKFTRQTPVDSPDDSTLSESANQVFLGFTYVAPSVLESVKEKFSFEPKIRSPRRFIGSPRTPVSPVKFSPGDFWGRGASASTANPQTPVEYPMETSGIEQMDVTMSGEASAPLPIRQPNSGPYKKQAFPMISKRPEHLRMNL

[11] = Volume of distribution at steady state in male rat at 1.13 mg/kg, iv administered as single dose; type: ADME, organism-based; conditions: in vivo, read-out: Vdss
[12] = Half-life in female rat at 1.13 mg/kg, iv administered as single dose; type: ADME, organism-based; conditions: in vivo
[13] = AUC (0 to infinity) in female rat at 45 mg/kg, po administered as single dose via gavage; type: ADME, organism-based; conditions: in vivo
[14] = Drug concentration in wildtype mouse plasma at 1200 ppm administered as rodent chow for 10 to 24 weeks; type: ADME, cell-free; conditions: po, time 10-24 weeks
How it was run: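 WT or 5xFAD mice were started at 1.5 months of age on PLX5622 formulated at 1200 ppm in AIN-76A chow, with control chow as comparison. Feeding ran for 10 or 24 weeks. Terminal plasma and brain drug levels were then measured. Groups were sex-balanced and compared by two-tailed independent t-test.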

[15] = test system: Mus musculus; assay: Antialzheimer activity in 5XFAD mouse assessed as number of Iba positive cells per FOV in somatosensory cortex at 1200 ppm administered as rodent chow starting from 1.5 months and measured after 7 months (reference value: 335 to 848); type: functional; conditions: route po, time 5.5 months, 4015 h
[16] = test system: Mus musculus; assay: Antialzheimer activity in 5XFAD mouse assessed as microglial elimination at 1200 ppm administered as rodent chow for 24 weeks relative to control; type: functional; conditions: route po
[17] = test system: Mus musculus; assay: Antialzheimer activity in 5XFAD mouse assessed as time to locate platform at 1200 ppm administered as rodent chow for 10 to 24 weeks by Morris water maze test (reference value: 6.5 to 60 sec); type: functional; conditions: route po, time 10-24 weeks
How it was run: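 Morris water maze: a circular pool was filled with opaque water (white paint added), and mice were given four trials per acquisition day. Twenty-four hours after the last acquisition day, the platform was removed for a 60 s probe trial. Mice had been on 1200 ppm PLX5622 or control chow for 10 or 24 weeks from 1.5 months of age.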

[18] = test system: Mus musculus; assay: Antialzheimer activity in 5XFAD mouse assessed as A11 protein intensity at 1200 ppm administered as rodent chow starting from 1.5 months and measured after 7 months by immunoblot analysis (reference value: 54.431 to 142.272 a.u.); type: functional; conditions: route po, time 5.5 months, 4015 h
[19] = biological target: T1, Macrophage colony-stimulating factor 1 receptor (Mus musculus) (UniProt P09581); assay: In vivo inhibition of CSF1R in wildtype mouse assessed as microglial elimination in thalamus at 1200 ppm administered as rodent chow for 10 weeks by […] based confocal microscopic analysis; type: functional; conditions: route po
T1 sequence (whole entry): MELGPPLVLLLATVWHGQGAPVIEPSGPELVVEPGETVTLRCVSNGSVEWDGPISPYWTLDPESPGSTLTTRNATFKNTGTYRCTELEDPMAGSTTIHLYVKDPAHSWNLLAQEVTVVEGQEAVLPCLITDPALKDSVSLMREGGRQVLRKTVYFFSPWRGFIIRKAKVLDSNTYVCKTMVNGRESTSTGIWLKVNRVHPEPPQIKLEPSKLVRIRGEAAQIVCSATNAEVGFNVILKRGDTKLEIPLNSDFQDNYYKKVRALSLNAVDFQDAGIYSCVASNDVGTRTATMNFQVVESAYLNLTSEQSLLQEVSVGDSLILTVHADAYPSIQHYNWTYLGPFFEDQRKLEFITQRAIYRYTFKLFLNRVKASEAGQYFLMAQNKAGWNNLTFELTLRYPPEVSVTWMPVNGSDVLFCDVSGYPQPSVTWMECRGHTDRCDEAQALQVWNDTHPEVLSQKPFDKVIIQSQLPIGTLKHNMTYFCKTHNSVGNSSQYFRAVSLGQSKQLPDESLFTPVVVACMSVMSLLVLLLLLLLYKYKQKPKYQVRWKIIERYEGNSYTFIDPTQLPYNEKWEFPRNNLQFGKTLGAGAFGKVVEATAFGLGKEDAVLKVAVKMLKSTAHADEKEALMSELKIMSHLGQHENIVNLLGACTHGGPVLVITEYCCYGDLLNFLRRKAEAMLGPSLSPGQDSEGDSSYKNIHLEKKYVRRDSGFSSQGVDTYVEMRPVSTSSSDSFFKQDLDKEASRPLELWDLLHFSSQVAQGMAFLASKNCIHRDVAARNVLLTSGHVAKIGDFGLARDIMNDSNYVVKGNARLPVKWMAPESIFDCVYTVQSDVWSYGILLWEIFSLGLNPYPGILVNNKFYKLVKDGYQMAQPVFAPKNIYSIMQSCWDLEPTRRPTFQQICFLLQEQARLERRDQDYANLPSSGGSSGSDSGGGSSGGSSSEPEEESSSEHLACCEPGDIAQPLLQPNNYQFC

[20] = test system: Mus musculus; assay: Antialzheimer activity in 5XFAD mouse assessed as alteration in plaque morphology by measuring average plaque circularity in thalamus at 1200 ppm administered as rodent chow starting from 1.5 months and measured after 7 months by Thio-S labeling based confocal microscopic analysis (reference value: 0.257 to 0.365); type: functional; conditions: route po, time 5.5 months, 4015 h
[21] = Effect on Ctsd gene expression in 5XFAD mouse thalamus at 1200 ppm administered as rodent chow starting from 1.5 months and measured after 7 months by RNA-Seq analysis (reference value: 209.488 to 301.760 RPKM); type: functional; conditions: route po, time 5.5 months, 4015 h
[22] = biological target: T1, Macrophage colony-stimulating factor 1 receptor (Mus musculus); assay: (§1) In vivo inhibition of CSF1R in wildtype mouse assessed as number of Iba1 positive cells per FOV in thalamus cortex at 1200 ppm administered as rodent chow starting from 1.5 months to 4 months followed by compound removal and measured after 1 months by immunolabelling based confocal microscopic analysis (reference value: 232 to 320); type: functional; conditions: route po, time 2.5 months
[23] = test system: Mus musculus; assay: as §1, with “Antialzheimer activity” for “In vivo inhibition of CSF1R”, “5XFAD” for “wildtype”, “This-S” for “Iba1”, “[…]” for “thalamus”, “63” for “232”, “124)” for “320)”; type: functional; conditions: route po, time 2.5 months, 1825 h
How it was run: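 For the repopulation paradigm, 5xFAD mice ate 1200 ppm PLX5622 chow from 1.5 to 4 months of age. Inhibitor chow was then withdrawn, and brains were examined one month later. Sections were stained with Thio-S and immunolabeled for IBA1, then analysed by confocal microscopy in cortical regions.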

SMILES: COc1ncc(F)cc1CNc1ccc(Cc2c[nH]c3ncc(C)cc23)c(F)n1 [PLX-5622]
- IC50 [1]: > 1000 nM
- IC50 [2]: > 1000 nM
- IC50 [3]: > 1000 nM
- IC50 [4]: > 1000 nM
- IC50 [5]: > 1000 nM
- IC50 [6]: > 1000 nM
- IC50 [7]: > 1000 nM
- IC50 [8]: > 1000 nM
- IC50 [9]: > 1000 nM
- IC50 [10]: > 1000 nM
- Vd [11]: 1.2 L/kg
- half-life [12]: 3.9 h
- AUC(0-inf) [13]: 181 µg·h/mL
- concentration [14]: 17.8 µM
- Activity [15]: 0
- Activity [16]: 97%
- Time [17]: 9.2 s
- Flu intensity [18]: 21.124 a.u.
- inhibition [19]: inactive
- Activity [20]: 0.175
- Activity [21]: 111.226 RPKM
- Activity [22]: 270
- Activity [23]: 60
